From ChEMBL document CHEMBL2203218, “Evaluation of [(11)C]N-Methyl Lansoprazole as a Radiopharmaceutical for PET Imaging of Tau Neurofibrillary Tangles” (ACS Med Chem Lett, 2012)
Blank lines part the entries; values can stand above or below the compound they belong to.

Columns and labels:
[1] = target: Microtubule-associated protein tau (Homo sapiens, UniProt P10636); assay: Binding affinity to heparin induced human Tau 441 at 50 pM to 500 nM after 30 mins
[2] = Drug uptake in human globus pallidus using bielschowsky staining by autoradiography analysis; type: ADME, tissue-based
Summary of the method: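 PSP patient brain blocks were cut into 20 μm cryostat sections on slides and incubated with tracer for 10 min. Slides were washed, dried and exposed to film for 5 min. The same slides were then stained by modified Bielschowsky staining to locate tau NFTs for colocalization.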

Hippocampus = assay: Drug uptake in human Tau expressing Sprague-Dawley rat hippocampus at 1 to 10 mCi by autoradiography analysis relative to wild type Sprague-Dawley rat brain; type: ADME, tissue-based; conditions: in vivo
Cortex = assay: Drug uptake in human Tau expressing Sprague-Dawley rat cortex at 1 to 10 mCi by autoradiography analysis relative to wild type Sprague-Dawley rat brain; type: ADME, tissue-based; conditions: in vivo
Brain [3] = assay: Drug uptake in wild type Sprague-Dawley rat brain at 1 to 10 mCi by autoradiography analysis; type: ADME, tissue-based; conditions: in vivo
Brain [4] = assay: Drug uptake in human Tau expressing Sprague-Dawley rat brain at 1 to 10 mCi by autoradiography analysis; type: ADME, tissue-based; conditions: in vivo
Rattus norvegicus = assay: Metabolic stability in anesthetized iv dosed Sprague-Dawley rat […] and HPLC analysis; type: ADME, organism-based; conditions: in vivo, in the assay text read “5 to 30 mins” for “5 to 60 mins”
Summary of the method: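 Sprague-Dawley rats, anesthetized, received tracer via tail vein (three per time point). They were allowed to wake, then reanesthetized and sacrificed at 5, 15 and 30 min. Blood collected at each time was centrifuged, and the plasma was analyzed by HPLC and radio-TLC for parent and radioactive metabolites.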

Kidney = assay: Biodistribution in iv dosed Sprague-Dawley rat kidney after 5 to 60 mins by gamma counting; type: ADME, organism-based; conditions: in vivo
Summary of the method: (§1)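 Tracer reconstituted in ethanolic saline and injected via tail vein into anesthetized Sprague-Dawley rats (three per time point). Rats were allowed to wake, then reanesthetized and sacrificed at 5, 30 and 60 min postinjection for tissue distribution.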

Brain [5] = assay: Drug uptake in rhesus monkey brain at 5.4 mCi, iv after 3 mins by MicroPET analysis; type: ADME, organism-based, Macaca mulatta; conditions: in vivo, 0.05 h
Liver = assay: Biodistribution in iv dosed Sprague-Dawley rat liver after 5 to 60 mins by gamma counting; type: ADME, organism-based; conditions: in vivo; summary of the method: as §1
Brain [6] = assay: Drug uptake in rhesus monkey brain at 5.4 mCi, iv at 3 mins by MicroPET analysis; type: ADME, organism-based, Macaca mulatta; conditions: in vivo, 0.05 h
Brain [7] = assay: Biodistribution in iv dosed Sprague-Dawley rat brain after 5 to 60 mins by gamma counting; type: ADME, organism-based; conditions: in vivo; summary of the method: as §1
Brain [8] = assay: Drug uptake in Sprague-Dawley rat brain at 0.95 mCi, iv after 60 mins by MicroPET analysis; type: ADME, organism-based; conditions: in vivo, 1 h
[9] = Octanol-water partition coefficient, log P of the compound; type: physicochemical

Sequence of Microtubule-associated protein tau (P10636 whole entry): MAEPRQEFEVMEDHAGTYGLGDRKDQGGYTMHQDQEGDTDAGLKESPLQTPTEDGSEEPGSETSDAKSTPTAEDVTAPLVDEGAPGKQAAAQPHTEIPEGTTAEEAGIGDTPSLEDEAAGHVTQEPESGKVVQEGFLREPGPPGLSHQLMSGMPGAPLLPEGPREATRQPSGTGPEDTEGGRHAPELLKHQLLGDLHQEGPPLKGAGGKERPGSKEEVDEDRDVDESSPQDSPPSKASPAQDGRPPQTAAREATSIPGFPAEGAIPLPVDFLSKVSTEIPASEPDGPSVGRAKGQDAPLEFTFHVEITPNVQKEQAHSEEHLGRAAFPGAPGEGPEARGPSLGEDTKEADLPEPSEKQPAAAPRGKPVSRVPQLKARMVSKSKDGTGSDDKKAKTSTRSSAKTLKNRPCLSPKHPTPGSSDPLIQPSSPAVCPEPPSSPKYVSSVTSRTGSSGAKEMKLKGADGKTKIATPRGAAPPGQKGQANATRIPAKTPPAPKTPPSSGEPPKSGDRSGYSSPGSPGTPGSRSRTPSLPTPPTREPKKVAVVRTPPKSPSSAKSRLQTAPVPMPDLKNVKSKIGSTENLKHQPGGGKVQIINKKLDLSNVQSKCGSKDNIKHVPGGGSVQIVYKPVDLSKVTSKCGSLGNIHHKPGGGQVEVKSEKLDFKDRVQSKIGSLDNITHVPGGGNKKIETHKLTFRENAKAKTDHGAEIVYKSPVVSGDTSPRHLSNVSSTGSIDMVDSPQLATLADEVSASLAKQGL

Structure (SMILES): Cc1c(OCC(F)(F)F)ccnc1C[S+]([O-])c1nc2ccccc2[nH]1 (stereo unspecified) [LANSOPRAZOLE]
Ki [1]: 2.5 nM

Kd [1]: 0.7 nM | Drug uptake [2]: Active | Drug uptake (Hippocampus): 4% | Drug uptake (Cortex): 12% | Drug uptake (Brain [3]): Active | Drug uptake (Brain [4]): Active | Stability (Rattus norvegicus): Unstable | Drug uptake (Kidney): Active | Drug uptake (Brain [5]): 500 nCi/cc | Drug uptake (Liver): Active | Drug uptake (Brain [6]): 1600 nCi/cc | Drug uptake (Brain [7]): Not Active | Drug uptake (Brain [8]): Not Active | logP [9]: 2.18
Structure (SMILES): Cc1c(OCC(F)(F)F)ccnc1C[S+]([O-])c1nc2ccccc2n1[11CH3] (stereo unspecified)

Bmax ([1]; tested as the 11C-labelled form): 0.214 fmol/µg
Structure (SMILES): Cc1c(OCC(F)(F)F)ccnc1C[S+]([O-])c1nc2ccccc2n1C (stereo unspecified)
